Data set [1] has as its target Non-receptor tyrosine-protein kinase TYK2 (Homo sapiens, UniProt P29597). Kind of data set: Inhibition of TYK2 in human whole blood assessed as decrease in IFNalpha-induced STAT5 phosphorylation preincubated for 1 hr followed by stimulation with IFN-alpha for 15 mins by fluorescence analysis. It is filed as tissue-based. Put shortly: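 Human whole blood stimulated with IFNα; STAT5 phosphorylation was read in cells by staining and flow cytometry. IC50 from dose–response; mean of at least three experiments.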

The target of a further data set is JAK1/TYK2 (Homo sapiens, UniProt P23458+P29597). Kind of data set: Inhibition of JAK1/TYK2 in human Kit225 T cells assessed as inhibition of STAT phosphorylation by luciferase reporter assay. It is filed as cell-based. Summed up:
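T-cells carrying a stably integrated STAT-dependent luciferase reporter were stimulated with IFNα or IL-23 to measure TYK2/JAK1-dependent signalling. Dose–response curves gave IC50.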
On the technique in general: Reporter assays use an easily measured gene product as a stand-in for the process of interest.

Data set [2] is described as follows: Permeability coefficient, Kp across apical to basolateral side in human Caco2 cells. It is filed as ADME, cell-based. The conditions noted are these: Caco-2, read-out: permeability. Put shortly: (§1)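 Caco-2 monolayer permeability measured in both directions, apical-to-basal and basal-to-apical, reported as Pc in nm/s. An efflux ratio was calculated from the two directions.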

Data set [3] is described as follows: Metabolic stability in mouse liver microsomes assessed as compound remaining incubated for 10 mins. It is filed as ADME, Microsome. The conditions noted are these: read-out: Stability. Put shortly: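 Mouse liver microsomal stability, reported as percent of parent remaining after a 10 min incubation. Values are means of at least three experiments unless otherwise noted.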
(In general: Microsomes from liver hold many membrane-bound enzymes, among them those of drug oxidation.)

Data set [4] has as its target Non-receptor tyrosine-protein kinase TYK2 (Mus musculus, UniProt Q9R117). Kind of data set: Inhibition of TYK2 in mouse whole blood assessed as decrease in IFNalpha-induced STAT1 phosphorylation preincubated for 1 hr followed by stimulation with IFN-alpha for 15 mins by fluorescence analysis. Format: tissue-based. Put shortly:
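Mouse whole blood stimulated with IFNα; STAT1 phosphorylation was measured by cellular staining and flow cytometry. Read as IC50.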

Data set [5] can be described thus: Permeability coefficient, Kp across basolateral to apical side in human Caco2 cells. Format: ADME, cell-based. Conditions: Caco-2, read-out: permeability. Summed up:
as §1
A general note: Caco-2 monolayers are a common model of the intestinal barrier.

Data set [6] is described as follows: Metabolic stability in mouse liver microsomes assessed as half life. Format: ADME, Microsome. Summed up:
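Liver microsomes from human, rat, mouse, dog, cynomolgus monkey and rabbit were incubated with compound. Stability is reported as half-life (T1/2, min). Values are means of at least three separate experiments.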

Structures are written as SMILES. Where only a bound is given, the exact number is not on record here.

The term IC50 denotes the concentration that gives 50% inhibition. In general, half-life refers to the time in which the quantity being followed falls by half.

Chain of JAK1/TYK2 (P23458 whole entry): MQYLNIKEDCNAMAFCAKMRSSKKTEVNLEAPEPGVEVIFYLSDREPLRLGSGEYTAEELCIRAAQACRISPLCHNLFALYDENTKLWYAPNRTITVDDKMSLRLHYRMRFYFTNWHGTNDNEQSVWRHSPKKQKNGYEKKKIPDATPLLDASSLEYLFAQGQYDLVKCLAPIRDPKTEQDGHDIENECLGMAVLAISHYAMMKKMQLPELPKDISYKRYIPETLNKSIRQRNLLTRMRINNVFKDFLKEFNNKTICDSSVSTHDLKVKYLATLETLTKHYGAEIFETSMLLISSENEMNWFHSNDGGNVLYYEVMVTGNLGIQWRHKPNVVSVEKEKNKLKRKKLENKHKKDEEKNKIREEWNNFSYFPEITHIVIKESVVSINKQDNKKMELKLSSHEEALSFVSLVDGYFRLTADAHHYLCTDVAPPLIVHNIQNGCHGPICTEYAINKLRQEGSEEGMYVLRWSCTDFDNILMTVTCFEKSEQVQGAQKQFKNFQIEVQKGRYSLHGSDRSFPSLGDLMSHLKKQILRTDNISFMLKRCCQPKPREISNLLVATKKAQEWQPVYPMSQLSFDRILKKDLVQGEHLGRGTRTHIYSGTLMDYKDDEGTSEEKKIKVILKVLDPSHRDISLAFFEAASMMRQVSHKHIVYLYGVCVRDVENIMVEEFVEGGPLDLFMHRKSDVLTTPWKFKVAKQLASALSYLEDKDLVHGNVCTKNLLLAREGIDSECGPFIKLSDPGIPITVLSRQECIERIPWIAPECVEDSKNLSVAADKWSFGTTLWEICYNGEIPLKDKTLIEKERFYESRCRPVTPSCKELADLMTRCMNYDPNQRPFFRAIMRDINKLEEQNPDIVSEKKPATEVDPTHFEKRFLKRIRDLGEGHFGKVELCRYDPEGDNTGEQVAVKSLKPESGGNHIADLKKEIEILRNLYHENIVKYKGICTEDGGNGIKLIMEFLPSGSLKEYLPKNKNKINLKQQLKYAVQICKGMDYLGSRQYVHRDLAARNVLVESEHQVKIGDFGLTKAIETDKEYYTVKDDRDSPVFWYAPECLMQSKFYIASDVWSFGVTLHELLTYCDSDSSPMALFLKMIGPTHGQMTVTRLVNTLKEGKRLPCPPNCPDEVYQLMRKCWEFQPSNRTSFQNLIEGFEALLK
Chain of JAK1/TYK2 (P29597 whole entry): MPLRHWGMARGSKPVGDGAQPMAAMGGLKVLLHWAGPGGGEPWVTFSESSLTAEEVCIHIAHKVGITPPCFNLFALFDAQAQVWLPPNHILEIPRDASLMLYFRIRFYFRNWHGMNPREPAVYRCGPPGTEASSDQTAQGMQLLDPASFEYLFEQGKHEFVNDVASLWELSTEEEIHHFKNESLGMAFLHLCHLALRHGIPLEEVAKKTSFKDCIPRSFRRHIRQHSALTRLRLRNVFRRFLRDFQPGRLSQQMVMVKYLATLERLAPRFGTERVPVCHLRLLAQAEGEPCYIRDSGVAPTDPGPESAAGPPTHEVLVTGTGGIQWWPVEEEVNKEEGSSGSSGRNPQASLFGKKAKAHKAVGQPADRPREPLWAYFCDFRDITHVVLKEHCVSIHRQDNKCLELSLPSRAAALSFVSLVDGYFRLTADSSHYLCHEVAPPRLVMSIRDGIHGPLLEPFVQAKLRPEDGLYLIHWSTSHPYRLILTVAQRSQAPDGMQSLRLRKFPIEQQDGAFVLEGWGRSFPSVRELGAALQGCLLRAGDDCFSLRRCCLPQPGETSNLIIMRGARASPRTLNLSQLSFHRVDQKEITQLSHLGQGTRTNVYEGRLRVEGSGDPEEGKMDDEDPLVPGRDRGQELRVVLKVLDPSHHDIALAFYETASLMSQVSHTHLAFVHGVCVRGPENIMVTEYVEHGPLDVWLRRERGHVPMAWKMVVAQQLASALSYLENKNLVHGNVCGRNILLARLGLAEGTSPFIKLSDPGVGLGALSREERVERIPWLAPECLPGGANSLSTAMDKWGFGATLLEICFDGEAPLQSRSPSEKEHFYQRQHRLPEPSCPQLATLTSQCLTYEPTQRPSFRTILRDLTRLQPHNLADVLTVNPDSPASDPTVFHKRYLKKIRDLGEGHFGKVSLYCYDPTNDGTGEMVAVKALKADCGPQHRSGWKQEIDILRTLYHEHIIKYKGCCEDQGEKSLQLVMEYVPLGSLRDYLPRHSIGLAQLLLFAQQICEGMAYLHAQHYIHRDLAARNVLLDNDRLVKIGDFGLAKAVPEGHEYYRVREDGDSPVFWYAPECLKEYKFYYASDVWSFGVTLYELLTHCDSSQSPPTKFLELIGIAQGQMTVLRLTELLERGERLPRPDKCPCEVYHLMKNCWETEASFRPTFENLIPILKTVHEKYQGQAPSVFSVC
Chain of Non-receptor tyrosine-protein kinase TYK2 (Mus musculus, UniProt Q9R117) (Q9R117 whole entry): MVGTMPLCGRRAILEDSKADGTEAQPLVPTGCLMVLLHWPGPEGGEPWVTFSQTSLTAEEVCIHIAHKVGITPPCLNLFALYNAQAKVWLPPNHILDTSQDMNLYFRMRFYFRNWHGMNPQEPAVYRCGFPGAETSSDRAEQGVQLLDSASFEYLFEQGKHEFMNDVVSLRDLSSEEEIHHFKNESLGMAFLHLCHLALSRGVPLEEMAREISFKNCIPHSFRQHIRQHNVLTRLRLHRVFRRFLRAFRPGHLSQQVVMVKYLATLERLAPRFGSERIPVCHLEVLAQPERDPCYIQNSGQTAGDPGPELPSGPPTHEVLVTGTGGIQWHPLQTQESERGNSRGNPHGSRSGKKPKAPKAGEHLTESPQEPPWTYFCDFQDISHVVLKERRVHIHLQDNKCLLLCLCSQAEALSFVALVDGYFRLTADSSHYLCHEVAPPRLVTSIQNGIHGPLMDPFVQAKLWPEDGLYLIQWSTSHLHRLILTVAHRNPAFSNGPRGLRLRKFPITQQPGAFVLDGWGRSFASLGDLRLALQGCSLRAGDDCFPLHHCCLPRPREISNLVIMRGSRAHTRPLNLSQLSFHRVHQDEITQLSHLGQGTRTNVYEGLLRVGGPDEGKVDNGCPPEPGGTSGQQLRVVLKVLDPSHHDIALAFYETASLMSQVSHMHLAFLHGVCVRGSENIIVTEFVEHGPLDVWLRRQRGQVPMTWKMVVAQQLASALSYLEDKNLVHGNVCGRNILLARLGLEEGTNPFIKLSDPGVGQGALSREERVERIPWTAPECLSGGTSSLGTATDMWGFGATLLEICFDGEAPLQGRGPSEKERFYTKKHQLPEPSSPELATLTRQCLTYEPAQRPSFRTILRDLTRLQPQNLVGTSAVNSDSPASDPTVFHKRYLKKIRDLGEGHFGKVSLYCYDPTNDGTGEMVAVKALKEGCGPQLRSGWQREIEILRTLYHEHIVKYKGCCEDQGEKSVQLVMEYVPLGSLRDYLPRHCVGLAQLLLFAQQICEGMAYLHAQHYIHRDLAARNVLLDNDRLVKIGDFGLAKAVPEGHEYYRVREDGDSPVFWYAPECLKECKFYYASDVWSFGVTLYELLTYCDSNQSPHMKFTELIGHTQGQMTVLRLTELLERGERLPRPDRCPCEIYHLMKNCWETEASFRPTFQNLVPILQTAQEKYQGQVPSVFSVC
Chain of Non-receptor tyrosine-protein kinase TYK2 (Homo sapiens, UniProt P29597) (P29597 whole entry): as the sequence (P29597 whole entry) above

Regarding `CNC(=O)c1cnc(Nc2cc(C)c(F)cn2)cc1Nc1cccc(C(=O)NCc2ccccn2)c1OC`, the IC50 worked out at 180 nM in data set [1] and 22 nM on JAK1/TYK2.
Taken in the same sequence, the figures for `CNC(=O)c1cccc(Nc2cc(Nc3ccc(F)cn3)ncc2C(=O)NC)c1` were greater than 10000 nM and 7500 nM.
As for `CNC(=O)c1cnc(NC(=O)C2CC2)cc1Nc1cccc(-c2ncn(C)n2)c1OC`, the IC50 worked out at 16 nM in data set [1], 14 nM at JAK1/TYK2 and 330 nM in data set [4]. Also, the Papp A→B in data set [2] worked out at 2.3 ×10⁻⁶ cm/s. Further, the remaining at 10 min in data set [3] came out at 93%.
For the compound `CNC(=O)c1cnc(Nc2cc(C)c(F)cn2)cc1Nc1cccc(-c2nc[nH]n2)c1OC`, the IC50 in data set [1] was 23 nM; at JAK1/TYK2 it was 8 nM; in data set [4] it was 310 nM. In data set [3], the remaining at 10 min came out at 51%.
Take `CNC(=O)c1ccc(Nc2cc(Nc3ccc(F)cn3)ncc2C(=O)NC)c(OC)c1`: the results for the IC50 (in data set [1]; at JAK1/TYK2) were 520 nM and 490 nM, respectively. Besides, the Papp A→B in data set [2] was less than 1.5 ×10⁻⁶ cm/s.
For `CNC(=O)c1cnc(Nc2cc(C)c(F)cn2)cc1Nc1cccc(C(N)=O)c1OC`, the results for the IC50 (in data set [1]; at JAK1/TYK2) were 62 nM and 30 nM, respectively. In data set [2], the Papp A→B was less than 1.5 ×10⁻⁶ cm/s. The Papp B→A in data set [5] came out at 26 ×10⁻⁶ cm/s.
With `[2H]C([2H])([2H])NC(=O)c1nnc(NC(=O)C2CC2)cc1Nc1cccc(-c2ncn(C)n2)c1`, the IC50 in data set [1] was greater than 10000 nM.
Consider `CNC(=O)c1cnc(Nc2cc(C)c(F)cn2)cc1Nc1cccc(C(=O)N(C)C)c1OC`, for which the figures for the IC50 (in data set [1]; at JAK1/TYK2) were 750 nM and 130 nM, respectively.
For `CNC(=O)c1cnc(Nc2cc(C)c(F)cn2)cc1Nc1cccc(-c2ncnn2C)c1OC`, the IC50 was found to be 87 nM in data set [1], 15 nM at JAK1/TYK2 and 380 nM in data set [4]. The remaining at 10 min in data set [3] is 9%.
With `CNC(=O)c1cnc(Nc2ccc(C#N)cn2)cc1Nc1cccc(-c2ncn(C)n2)c1OC`, the IC50 came out at 15 nM in data set [1], 6 nM at JAK1/TYK2 and 260 nM in data set [4]. In addition, the Papp A→B in data set [2] stood at 1.8 ×10⁻⁶ cm/s. For the same compound, in data set [3], the remaining at 10 min stood at 85%.
In the case of `CNC(=O)c1cnc(Nc2cc(C)c(F)cn2)cc1Nc1cccc(C(=O)NCCN2CCOCC2)c1OC`, the values for the IC50 (in data set [1]; at JAK1/TYK2) were 160 nM and 51 nM, respectively.
Taken in the same sequence, the figures for `CNC(=O)c1cnc(Nc2cc(C)c(F)cn2)cc1Nc1cccc(C(=O)NCCO)c1OC` were 270 nM and 220 nM.
As for `CNC(=O)c1cnc(Nc2cc(C)c(F)cn2)cc1Nc1cccc(-c2ccnn2C)c1OC`, the IC50 is 300 nM in data set [1] and 70 nM on JAK1/TYK2. Besides, the remaining at 10 min in data set [3] was 15%.
For the compound `CNC(=O)c1cnc(Nc2cc(C)nc(C)n2)cc1Nc1cccc(-c2ncn(C)n2)c1OC`, the IC50 in data set [1] was found to be 19 nM; at JAK1/TYK2, 12 nM; in data set [4], 730 nM. For the same compound, the Papp A→B in data set [2] is less than 1.5 ×10⁻⁶ cm/s. Moreover, the remaining at 10 min in data set [3] came to 73%.
Turning to `CNC(=O)c1cnc(Nc2cc(C)c(F)cn2)cc1Nc1cccc(-c2ccn(C)n2)c1OC`, the half-maximal inhibitory concentration (IC50) turned out to be 79 nM in data set [1], 9 nM on JAK1/TYK2 and 430 nM in data set [4]. For the same compound, the remaining at 10 min in data set [3] amounted to 66%.
For `[2H]C([2H])([2H])NC(=O)c1cnc(NC(=O)C2CC2)cc1Nc1cccc(-c2ncn(C)n2)c1OC`, the values for the half-maximal inhibitory concentration (IC50) (in data set [1]; at JAK1/TYK2; in data set [4]) were 13 nM, 8 nM and 100 nM, respectively. The half-life in data set [6] was greater than 2 h. Moreover, in data set [2], the Papp A→B was less than 1.5 ×10⁻⁶ cm/s. Besides, the remaining at 10 min in data set [3] was found to be 89%.
Take `CNC(=O)c1cnc(Nc2cc(C)c(F)cn2)cc1Nc1cccc(-c2n[nH]c(C)n2)c1OC`: the IC50 in data set [1] is 40 nM; on JAK1/TYK2, 7 nM; in data set [4], 320 nM. Moreover, the remaining at 10 min in data set [3] came out at 63%.
For `CCNC(=O)c1cccc(Nc2cc(Nc3cc(C)c(F)cn3)ncc2C(=O)NC)c1OC`, the IC50 in data set [1] was found to be 280 nM; at JAK1/TYK2, 28 nM.
As for `CNC(=O)c1cnc(Nc2cc(C)c(F)cn2)cc1Nc1cccc(C(=O)NCC2CC2)c1OC`, the half-inhibitory concentration (IC50) in data set [1] came out at 870 nM; on JAK1/TYK2 it was 64 nM.
Regarding `CNC(=O)c1cnc(Nc2ccc(F)cn2)cc1Nc1cccc(C(=O)NC)c1OC`, the IC50 in data set [1] was found to be 230 nM; at JAK1/TYK2 it was 78 nM. Moreover, the Papp A→B in data set [2] stood at 5 ×10⁻⁶ cm/s.
Turning to `CNC(=O)c1cnc(Nc2ccc(F)cn2)cc1Nc1cccc(C(N)=O)c1OC`, the IC50 in data set [1] is 120 nM; at JAK1/TYK2, 63 nM.
Turning to `CNC(=O)c1cnc(Nc2ccc(F)cn2)cc1Nc1cccc(C(=O)O)c1OC`, the IC50 (in data set [1]; at JAK1/TYK2) was greater than 10000 nM throughout. The Papp A→B in data set [2] is less than 1.5 ×10⁻⁶ cm/s.
`CNC(=O)c1cnc(Nc2cc(C)c(F)cn2)cc1Nc1cccc(-c2ncn(C)n2)c1OC`: the IC50 stood at 12 nM in data set [1], 4 nM on JAK1/TYK2 and 130 nM in data set [4]. Further, the remaining at 10 min in data set [3] was determined as 80%.
For the compound `CNC(=O)c1cnc(Nc2cc(C)c(F)cn2)cc1Nc1cccc(-c2nnc(C)o2)c1OC`, the IC50 in data set [1] was 100 nM; at JAK1/TYK2, 12 nM; in data set [4], 570 nM. Besides, the remaining at 10 min in data set [3] amounted to 70%.
Turning to `CNC(=O)c1cnc(Nc2ccc(F)cn2)cc1Nc1cccc(C#N)c1OC`, the figures for the IC50 (in data set [1]; at JAK1/TYK2) were 570 nM and 34 nM, respectively.
For the compound `CNC(=O)c1cnc(Nc2cc(C)c(F)cn2)cc1Nc1cccc(-c2nncn2C)c1OC`, the figures for the IC50 (in data set [1]; at JAK1/TYK2) were 150 nM and 16 nM, respectively. In data set [3], the remaining at 10 min is 29%.
As to `CNC(=O)c1cnc(Nc2ccc(F)cn2)cc1Nc1ccc(C(N)=O)cc1OC`, the results for the IC50 (in data set [1]; at JAK1/TYK2) were 390 nM and 930 nM, respectively.
Take `CNC(=O)c1cnc(Nc2cc(C)c(F)cn2)cc1Nc1cccc(-c2nnco2)c1OC`: the IC50 was found to be 170 nM in data set [1], 15 nM on JAK1/TYK2 and 522 nM in data set [4]. Also, in data set [3], the remaining at 10 min was determined as 46%.
For the compound `CNC(=O)c1cnc(Nc2cc(C)c(F)cn2)cc1Nc1cccc(C(=O)NC)c1OC`, the IC50 in data set [1] turned out to be 140 nM; on JAK1/TYK2 it was 47 nM.

These data come from ChEMBL document CHEMBL4376812 (J Med Chem, 2019).
